High-throughput results deposited in PubChem BioAssay by Broad Institute.
IDH1 mut inh: inhibitors of IDH1 R132H reductase, primary screen, biochemical, plate reader, single point. inhibition, % at 10 µM. actives 0.18% (n = 70,000). diaphorase/resazurin fluorescence, 60 min. Isocitrate dehydrogenase [NADP] cytoplasmic (Homo sapiens), O75874; in the data active = inhibition above about 34%; inconclusive = no clear call, values can overlap the other calls; inactive = below about 11%;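 note: 0% = DMSO and 100% = no enzyme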
GASC1 inh: inhibitors of GASC-1 (KDM4C) histone demethylase, primary screen, biochemical, single concentration HTS. Lysine-specific demethylase 4C (Homo sapiens), Q9H3R0. inhibition, % at 12.5 µM. actives 0.15% (n = 96,000). GST-KDM4C 2-372, H3K9me3 peptide, LANCE TR-FRET;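 active = mean replicate inhibition above about 25%, with at least 55% of replicates also reaching it, limit read from the data, passing the limit was not always enough; inconclusive = only one of those two conditions met; inactive = neither condition met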
Target sequence (Q9H3R0 2-372 limits assumed): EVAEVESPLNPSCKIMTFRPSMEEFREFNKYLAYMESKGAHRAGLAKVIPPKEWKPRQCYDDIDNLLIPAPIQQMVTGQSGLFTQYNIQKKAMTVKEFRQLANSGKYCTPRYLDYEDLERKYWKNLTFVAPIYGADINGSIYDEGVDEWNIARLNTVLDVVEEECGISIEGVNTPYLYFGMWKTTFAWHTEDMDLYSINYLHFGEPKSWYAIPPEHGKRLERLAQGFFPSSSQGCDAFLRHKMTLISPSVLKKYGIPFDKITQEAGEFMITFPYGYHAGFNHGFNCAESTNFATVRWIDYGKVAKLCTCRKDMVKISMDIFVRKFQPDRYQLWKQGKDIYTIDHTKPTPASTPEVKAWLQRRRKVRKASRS
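Material: N-terminal GST-fused human GASC-1 (KDM4C) fragment, residues 2-372. Input: 10 nM enzyme. Incubation: enzyme reaction 30 min, then detection 60 min, both room temperature. Doses: one test concentration per compound. Read-out basis: inhibition from TR-FRET ratio decrease. Detection: LANCE TR-FRET, excitation 340 nm, emissions 618 and 671 nm.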
Pf Dd2 inh: P. falciparum Dd2 growth inhibitors, primary screen, SYBR Green fluorescence, single dose replicates. 72 h; hits give low values. activity change, % at 10 µM. actives 2.3% (n = 94,000). AID 1159554, 2015; in the data active = activity change below about -80%; inconclusive = no clear call, values can overlap the other calls
T cruzi growth-1: T. cruzi intracellular proliferation inhibitors, primary screen, cell-based, beta-gal Tulahuen parasites, NIH3T3 host, luminescence; T. cruzi beta-gal in NIH3T3, GalScreen luminescence, 90 h; inhibition, % at 8.34 µM; actives 5.9% (n = 77,000);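 active = mean inhibition above about 93%, with at least 55% of replicates each passing it, limit read from the data, passing the limit was not always enough; inconclusive = only one of those two conditions holds; inactive = neither condition holds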
T cruzi growth-2: T. cruzi intracellular proliferation inhibitors, confirmation, cell-based, NIH3T3 host, beta-gal parasite, luminescence, cherry-pick; AID 651739, 2012; actives 72% (n = 5,600); inhibition, % at 8.35 µM; shares compounds with T cruzi growth-1; T. cruzi beta-gal in NIH3T3, GalScreen luminescence, 90 h;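 active = mean replicate inhibition above about 95% and at least 55% of replicates individually reaching it, limit read from the data; inconclusive = only one of the two criteria is met; inactive = neither criterion is met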
T cruzi growth-3: inhibitors of intracellular T. cruzi replication, confirmation, NIH3T3 host cells, beta-gal parasites, cherry-pick, set 2 | shares compounds with T cruzi growth-1 | T. cruzi beta-gal in NIH3T3, GalScreen luminescence, 90 h | inhibition, % at 2.09 µM | actives 21% (n = 5,600) | AID 651740, 2012;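 active = mean inhibition above about 95%, with at least 55% of replicates also reaching it, limit read from the data; inconclusive = meets just one of the two conditions; inactive = meets neither condition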;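 note: plate controls were neutral control median for no effect and positive control median for full effect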
3T3 cytotox: cytotoxicity in mouse NIH/3T3 fibroblasts, confirmation, cytotoxicity control for T. cruzi proliferation inhibitor project, cell-based, cherry-pick, single point | shares compounds with T cruzi growth-1 | NIH/3T3 viability, CellTiter-Glo ATP luminescence, 90 h | cytotoxicity (signal decrease), % at 8.35 µM | actives 14% (n = 5,600) | AID 651742, 2012;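 active = mean signal decrease across replicates above about 35% based on untreated-well scatter, with enough replicates individually passing, limit read from the data; inconclusive = no rule stated though some were filed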;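 note: 0% = median of neutral control wells and 100% = median of positive control wells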
NIH3T3 tox 2: NIH/3T3 fibroblast cytotoxicity, confirmation, cytotoxicity control, cell-based, cherry-pick, single point, set 2; shares compounds with T cruzi growth-1; NIH/3T3 viability, CellTiter-Glo ATP luminescence, 90 h; inhibition, % at 24.9 µM; actives 56% (n = 5,600);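 active = mean loss of cell viability signal at or above a set limit, and enough replicates individually reaching it; inconclusive = meets only the mean limit or only the replicate share; inactive = meets neither condition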;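 note: 0% = median of neutral control wells and 100% = median of positive control wells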
Starred values were filed as active, the others as inactive; ? = inconclusive; nt = not tested or not shown. Sampled rows, rich in hits. Any-hit rate of the full collection: about 5.8%.

SMILES	IDH1 mut inh	GASC1 inh	Pf Dd2 inh	T cruzi growth-1	T cruzi growth-2	T cruzi growth-3	3T3 cytotox	NIH3T3 tox 2
Cc1ccnc(NS(=O)(=O)c2ccc(NC(=O)c3csc4c3CCCC4)cc2)n1	1	nt	nt	nt	nt	nt	nt	nt
O=C(Nc1cccc(Cn2cccn2)c1)c1cc(-c2ccccc2)nc2ccccc12	1	nt	nt	nt	nt	nt	nt	nt
OC[C@@H]1[C@H](c2ccc(-c3ccc(F)cc3)cc2)[C@H]2CN(Cc3ccncc3)CCCCN12	nt	3	-57	108*	92	70	?	104*
COC(=O)C[C@H]1CC[C@H]2[C@H](COc3ccc(NS(=O)(=O)c4ccc(F)cc4)cc3C(=O)N2C)O1	nt	-1	26	97*	28	2	-7	-3
C=CCn1c2ccccc2c2nnc(SCc3ccc([N+](=O)[O-])cc3)nc21	0	nt	nt	nt	nt	nt	nt	nt
C[C@H](CO)N1C[C@H](C)[C@H](CN(C)C(=O)c2cccc(F)c2)Oc2cc(C#CC3CCCC3)ccc2S1(=O)=O	nt	-1	-65	123*	103*	78	5	103*
CN(C)CC#Cc1cccc(-c2nc(C(=O)NCc3ccc4c(c3)OCO4)cc3c2[C@@H](CCO)N(S(=O)C(C)(C)C)C3)c1 (stereo partly specified)	nt	nt	nt	112*	110*	108*	6	21
COc1ccc(C#Cc2ccc3c(c2)O[C@H](CN(C)S(=O)(=O)c2ccccc2F)[C@H](C)CN([C@H](C)CO)S3(=O)=O)cc1	0	-2	-76	124*	109*	107*	-9	33*
O=C(Nc1cccc(F)c1)N[C@@H]1CC[C@H](CCNS(=O)(=O)c2cccc(Cl)c2)O[C@@H]1CO	-1	0	-20	153*	18	8	-1	1
C[C@@H]1CN([C@H](C)CO)C(=O)c2cc(-c3ccccc3)cnc2O[C@H]1CN(C)C	2	3	4	?	100*	-26	5	20
CSc1cccc(NC(=O)CSc2nnc(-c3ccco3)n2C)c1	0	nt	nt	nt	nt	nt	nt	nt
CCCNC(=O)N(C)C[C@@H]1Oc2cc(-c3cccnc3)ccc2S(=O)(=O)N([C@H](C)CO)C[C@H]1C	2	0	30	10	nt	nt	nt	nt
N#Cc1cccc(-c2ccc([C@@H]3[C@H]4CN(C(=O)Nc5ccccc5)CCCCN4[C@H]3CO)cc2)c1	nt	0	18	102*	105*	28	17	42*
COc1ccc(CNC(=O)c2cc3c(c(-c4cccc(-c5ccc(C#N)cc5)c4)n2)[C@H](CCO)N([S@@](=O)C(C)(C)C)C3)cc1	0	-4	-69	?	103*	93	19	30*
O=C(NC1CCCC1)N1CCCCN2[C@H](CO)[C@H](c3ccc(/C=C/c4ccccc4)cc3)[C@H]2C1	nt	0	-36	110*	100*	117*	24	104*
Cc1ccc(Nc2nc(Nc3ccc(C)cc3)nc(Sc3nnc(C)s3)n2)cc1	0	nt	nt	nt	nt	nt	nt	nt
O=C(COc1ccc(Cl)cc1Cl)Nc1c[nH]c(=O)[nH]c1=O	0	nt	nt	nt	nt	nt	nt	nt
Cc1cccc(-c2ccc(C3[C@@H]4CN(C(=O)c5ccncc5)C[C@H]3N4)cc2)c1 (stereo partly specified)	nt	0	-9	nt	nt	nt	nt	nt
C[C@@H]1CN([C@@H](C)CO)C(=O)c2cccc(NC(=O)c3ccc(-c4nccs4)cc3)c2O[C@@H]1CN(C)Cc1ccc(C(F)(F)F)cc1	0	-3	-78	?	111*	102*	-56	7
CCCC#Cc1ccc2c(c1)O[C@@H](CN(C)S(C)(=O)=O)[C@H](C)CN([C@H](C)CO)S2(=O)=O	0	0	-12	15	nt	nt	nt	nt
C/C=C/c1ccc(O)cc1C(=O)C(C)O (stereo unspecified)	0	nt	nt	nt	nt	nt	nt	nt
C/C=C/c1ccc([C@H]2[C@H](CO)N3CCCCN(S(=O)(=O)c4ccc(F)cc4)C[C@@H]23)cc1	nt	0	1	111*	108*	57	22	102*
C[C@@H]1CCCCO[C@H](CN(C)C(=O)Nc2cccc3ccccc23)[C@@H](C)CN([C@H](C)CO)C(=O)c2cc(NC(=O)Nc3cccc4ccccc34)ccc2O1	-4	1	-48	8	nt	nt	nt	nt
C/C=C/c1ccc2c(c1)O[C@@H](CN(C)Cc1ccc(C(=O)O)cc1)[C@H](C)CN([C@@H](C)CO)S2(=O)=O	0	1	26	nt	nt	nt	nt	nt
COc1ccc(S(=O)(=O)Nc2cccc3c2O[C@H](CN(C)Cc2ccc(C(=O)O)cc2)[C@H](C)CN([C@@H](C)CO)C3=O)cc1	0	0	23	?	78	0	-3	15
SMILES	IDH1 mut inh	GASC1 inh	Pf Dd2 inh	T cruzi growth-1	T cruzi growth-2	T cruzi growth-3	3T3 cytotox	NIH3T3 tox 2
COc1ccc(C)cc1S(=O)(=O)N(C)CC(=O)Nc1cccc(C(F)(F)F)c1	0	nt	nt	nt	nt	nt	nt	nt
C[C@H](CO)N1C[C@H](C)[C@@H](CN(C)Cc2ccc(Oc3ccccc3)cc2)Oc2ccc(NC(=O)Cc3ccccc3)cc2C1=O	1	2	-1	?	78	83	7	89*
C[C@H]1CCCCO[C@H](CN(C)C(=O)Nc2ccc(F)cc2)[C@@H](C)CN([C@@H](C)CO)C(=O)c2cc(NC(=O)Nc3ccc(C(F)(F)F)cc3)ccc2O1	nt	-2	-57	86	nt	nt	nt	nt
O=C(O)CCc1ccc(-c2ccc(F)cc2)n1-c1cccc(C(=O)O)c1	0	nt	nt	nt	nt	nt	nt	nt
O=C(c1cccc(F)c1)N1CCCCN2[C@H](CO)[C@H](c3ccc(-c4ccccc4)cc3)[C@@H]2C1	nt	-1	-7	102*	113*	89	16	11
COc1ccccc1NC(=O)Nc1ccc2c(c1)OC[C@@H](C)N(Cc1ccccc1C(=O)O)C[C@@H](C)[C@H](OC)CN(C)C2=O	-1	0	-1	-169	nt	nt	nt	nt
C[C@@H](NC(=O)C[C@H]1CC[C@H]2[C@@H](COC[C@@H](O)CN2Cc2ccc(C(F)(F)F)cc2)O1)c1ccccc1	nt	6	9	?	66	61	12	8
C[C@H](CO)N1C[C@H](C)[C@@H](CN(C)Cc2ccc(-c3ccccc3)cc2)Oc2ccc(NC(=O)C3CCCCC3)cc2C1=O	nt	-1	-4	41	nt	nt	nt	nt
